Assay results reported in publication PMC3351161 (Nucleic Acids Research, 2012).
Where no end group is shown, it is not given here. [ ]: non-standard residue; d: D form. pT = C[C@@H](OP(=O)(O)O)[C@H](N)C(=O)O

How the values were obtained:
RAD50 = assay: Peptide pull-down from HeLa nuclear extract; type: binding, human; settings: peptide coupled to magnetic beads; band at ∼150 kDa
[1] = system: Mdc1 FHA domain (M-1 GST-fragment); assay: Phosphopeptide pull-down with GST fragment M-1; type: binding, human; settings: bacterially expressed GST-fusion
Mdc1 [2] = assay: Peptide pull-down from HeLa nuclear extract; type: binding, human; settings: peptide coupled to magnetic beads, SDS-PAGE, western blot
MRE11 = assay: Peptide pull-down from HeLa nuclear extract; type: binding, human; settings: peptide coupled to magnetic beads; band at ∼80 kDa
[3] = system: Mdc1 BRCT domains (M-8 GST-fragment); assay: Phosphopeptide pull-down with GST fragment M-8; type: binding, human; settings: bacterially expressed GST-fusion
Mdc1 M-1, 1-124 = Mdc1 M-1, 1-124 (UniProt Q14676); assay: peptide pull-down of purified GST fragment; settings: reference: unphosphorylated peptide; sites T4
Mdc1 [4] = target: Mdc1 (UniProt Q14676); assay: Strep-Tactin pull-down, SILAC LC-MS/MS; settings: reference: wild type FHA fragment; sites T4
Mdc1 FHA domain = Mdc1 FHA domain (UniProt Q14676); assay: ITC; settings: reference: non-phosphorylated Thr-4 peptide; sites T4
Mdc1 1-800 = Mdc1 1-800 (UniProt Q14676); assay: anti-Flag co-IP, anti-Myc blot; settings: reference: wild type; sites T4
[5] = target: T1, Mdc1 fragment M-1 (amino acids 1–124), GST fusion (human, UniProt Q14676 1-124); assay: pull-down
T1 sequence (looked up): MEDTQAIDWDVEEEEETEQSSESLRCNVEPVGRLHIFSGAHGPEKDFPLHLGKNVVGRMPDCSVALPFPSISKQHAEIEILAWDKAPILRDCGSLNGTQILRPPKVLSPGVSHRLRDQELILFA

[6] = system: Mdc1–FHA WT and T4A mutant domains; assay: SILAC pull-down, wild-type versus T4A Mdc1–FHA domain after IR; type: binding, human; settings: IR-treated cells
Procedure, shortened: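 U2OS cells stably carry a doxycycline-inducible, C-terminally Strep-tagged FHA domain (aa 1–154) or empty plasmid. They are SILAC-labelled (Lys0/Arg0, Lys4/Arg6, Lys8/Arg10) in dialyzed FBS, induced 16 h, then given 10 Gy IR for 30 min. Lysis in pH 7.5 Tris/NP-40 buffer with phosphatase and protease inhibitors, Strep-Tactin capture, pooled eluates on 4–20% SDS-PAGE, in-gel trypsin digestion. Analysis by nano-LC Orbitrap Velos MS and MaxQuant (FDR <1%). Read-out is normalized log2 SILAC ratios; 1:1:1 ratios count as background binders.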

endogenous Mdc1 = assay: Co-immunoprecipitation of Flag-tagged Mdc1; type: cell-based, human; settings: 293T cells, with or without IR (10 Gy)
Procedure, shortened: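 HEK 293T cells in D-MEM with 10% FCS and streptomycin/penicillin were transfected (FuGene 6 or calcium phosphate) with FLAG-tagged human Mdc1 residues 1–800 in pcDNA3.1(+). IR was given in an X-ray cabinet at 5–10 Gy/min. Complexes were captured on anti-FLAG M2 affinity gel and probed for endogenous Mdc1.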

Myc-tagged Mdc1 (1–800) = assay: Co-immunoprecipitation of Flag- and Myc-tagged Mdc1; type: cell-based, human; settings: transiently transfected 293T cells, anti-Flag IP, anti-Myc immunoblot
Procedure, shortened: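 Human Mdc1 residues 1–800, C-terminally tagged with HA/FLAG or Myc, in a pcDNA3.1(+) vector. HEK 293T cells grown in D-MEM with 10% FCS and streptomycin/penicillin (100 U/ml). Transfected with FuGene 6 or calcium phosphate. Immunoprecipitation on anti-FLAG M2 affinity gel; Myc-tagged partner detected by immunoblot with rabbit polyclonal c-Myc antibody.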

SEC-MALS = target: the molecule itself; assay: SEC-MALS

Mdc1 (UniProt Q14676), sequence (Q14676 1-154 T4A): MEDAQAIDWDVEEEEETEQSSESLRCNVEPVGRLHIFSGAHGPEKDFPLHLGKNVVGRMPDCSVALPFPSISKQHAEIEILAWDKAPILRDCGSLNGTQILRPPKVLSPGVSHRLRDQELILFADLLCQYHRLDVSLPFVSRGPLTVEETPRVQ

MED[pT]QAIDWDAE[KBtn] [pThr-4 phosphopeptide]
RAD50 pulled down from HeLa nuclear extract (RAD50): pulled down by the phosphopeptide only | binding of FHA domain GST-fusion [1]: bound tightly and specifically | Mdc1 pulled down from HeLa nuclear extract (Mdc1 [2]): efficiently pulled down | Mdc1 pulled down from HeLa nuclear extract (Mdc1 [2]; listed as phosphopeptide): pulled down by the phosphopeptide only | MRE11 pulled down from HeLa nuclear extract (MRE11): pulled down by the phosphopeptide only | binding of C-terminal BRCT-repeat region GST-fusion [3]: no significant interaction detectable

Mdc1 1-12 (from UniProt Q14676) pThr-4 peptide
binding against the reference (Mdc1 M-1, 1-124): stronger

Mdc1 1-154 (from UniProt Q14676) T4A FHA fragment
binding against the reference (Mdc1 [4]): weaker

Mdc1 Thr-4 motif peptide (from UniProt Q14676) pThr-4 peptide
binding against the reference (Mdc1 FHA domain): stronger

Mdc1 1-800 (from UniProt Q14676) T4A
binding against the reference (Mdc1 1-800): weaker

MED[pT]QAIDWDVE (peptide, UniProt Q14676 1-12, looked up)
binding result [5]: binds

B1: RNF95: uncharacterized RING-finger domain protein (protein)
chain: MATSAPLRSLEEEVTCSICLDYLRDPVTIDCGHVFCRSCTTDVRPISGSRPVCPLCKKPFKKENIRPVWQLASLVENIERLKVDKGRQPGEVTREQQDAKLCERHREKLHYYCEDDGKLLCVMCRESREHRPHTAVLMEKAAQPHREKILNHLSTLRRDRDKIQGFQAKGEADILAALKKLQDQRQYIVAEFEQGHQFLREREEHLLEQLAKLEQELTEGREKFKSRGVGELARLALVISELEGKAQQPAAELMQDTRDFLNRYPRKKFWVGKPIARVVKKKTGEFSDKLLSLQRGLREFQGKLLRDLEYKTVSVTLDPQSASGYLQLSEDWKCVTYTSLYKSAYLHPQQFDCEPGVLGSKGFTWGKVYWEVEVEREGWSEDEEEGDEEEEGEEEEEEEEAGYGDGYDDWETDEDEESLGDEEEEEEEEEEEVLESCMVGVARDSVKRKGDLSLRPEDGVWALRLSSSGIWANTSPEAELFPALRPRRVGIALDYEGGTVTFTNAESQELIYTFTATFTRRLVPFLWLKWPGTRLLLRP
interaction with wild-type compared to T4A FHA domain (in words) [6]: significantly increased in the wild-type compared to T4A FHA domain expressing cells

B2: Mdc1 (1–800): tagged N-terminal Mdc1 fragment lacking the BRCT domains (protein)
chain: MEDTQAIDWDVEEEEETEQSSESLRCNVEPVGRLHIFSGAHGPEKDFPLHLGKNVVGRMPDCSVALPFPSISKQHAEIEILAWDKAPILRDCGSLNGTQILRPPKVLSPGVSHRLRDQELILFADLLCQYHRLDVSLPFVSRGPLTVEETPRVQGETQPQRLLLAEDSEEEVDFLSERRMVKKSRTTSSSVIVPESDEEGHSPVLGGLGPPFAFNLNSDTDVEEGQQPATEEASSAARRGATVEAKQSEAEVVTEIQLEKDQPLVKERDNDTKVKRGAGNGVVPAGVILERSQPPGEDSDTDVDDDSRPPGRPAEVHLERAQPFGFIDSDTDAEEERIPATPVVIPMKKRKIFHGVGTRGPGAPGLAHLQESQAGSDTDVEEGKAPQAVPLEKSQASMVINSDTDDEEEVSAALTLAHLKESQPAIWNRDAEEDMPQRVVLLQRSQTTTERDSDTDVEEEELPVENREAVLKDHTKIRALVRAHSEKDQPPFGDSDDSVEADKSSPGIHLERSQASTTVDINTQVEKEVPPGSAIIHIKKHQVSVEGTNQTDVKAVGGPAKLLVVSLEEAWPLHGDCETDAEEGTSLTASVVADVRKSQLPAEGDAGAEWAAAVLKQERAHEVGAQGGPPVAQVEQDLPISRENLTDLVVDTDTLGESTQPQREGAQVPTGREREQHVGGTKDSEDNYGDSEDLDLQATQCFLENQGLEAVQSMEDEPTQAFMLTPPQELGPSHCSFQTTGTLDEPWEVLATQPFCLRESEDSETQPFDTHLEAYGPCLSPPRAIPGDQHPESPVHTEPM
modifications: left off: HA/FLAG on one copy and Myc on the other, C-terminal, kept
co-immunoprecipitation with endogenous Mdc1 (endogenous Mdc1): exclusively in extracts prepared from IR-treated cells | interaction of Flag-tagged with Myc-tagged Mdc1 (1–800) (Myc-tagged Mdc1 (1–800)): efficiently interacted

B3: wild-type Mdc1–FHA (27–138) (domain or fragment, human, UniProt Q14676 27-138, looked up)
chain: NVEPVGRLHIFSGAHGPEKDFPLHLGKNVVGRMPDCSVALPFPSISKQHAEIEILAWDKAPILRDCGSLNGTQILRPPKVLSPGVSHRLRDQELILFADLLCQYHRLDVSLP
stoichiometry N (SEC-MALS): 2
